From ChEMBL document CHEMBL3632544, “Acyl dihydropyrazolo[1,5-a]pyrimidinones as metabotropic glutamate receptor 5 positive allosteric modulators” (Bioorg Med Chem Lett, 2015)
In brackets after ≈: the same amount, converted by molar mass.

Tests used:
[1] = Plasma clearance in dog at 1 mg/kg, iv and 5 mg/kg, po; format: ADME, organism-based, Canis lupus familiaris
[2] = Solubility in simulated gastric fluid; format: ADME; conditions: simulated gi fluid
In short: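 Solubility measured in simulated gastric fluid at 37 °C over 1 h; compound stability was assessed in parallel.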

[3] = Drug concentration in Sprague-Dawley rat brain at 30 mg/kg, po after 1 hr; format: ADME, organism-based; conditions: read-out: Drug uptake
In short: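 Rat modified Irwin study: single 30 mg/kg PO dose, with behaviour scored across 30 autonomic and somatomotor endpoints. Brain concentration measured 1.0 h post-dose. Unbound brain level estimated.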

[4] = Plasma clearance in Sprague-Dawley rat at 2.5 mg/kg, iv and 10 mg/kg, po; format: ADME, organism-based
[5] = tested on: Rattus norvegicus; test: Toxicity in Sprague-Dawley rat assessed as alteration in behavior across 30 distinct autonomic and somatomotor endpoints at 30 mg/kg, po; format: organism-based; conditions: in vivo
In short: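 Modified Irwin screen in rats given a single 30 mg/kg oral dose; 30 autonomic and somatomotor endpoints scored for behavioral change; brain concentration sampled 1.0 h post-dose.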

[6] = tested on: Rattus norvegicus; test: Toxicity in Sprague-Dawley rat assessed as decreased motor coordination at 56.6 mg/kg, po; format: organism-based; conditions: in vivo
In short: (§1)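 Rats dosed orally at 56.6 mg/kg and observed over 6.0 h. Behavior scored on a modified Racine scale, including motor activity and coordination. Brain concentration measured.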

[7] = tested on: Brain; test: Drug concentration in Sprague-Dawley rat brain at 56.6 mg/kg, po; format: ADME, organism-based; conditions: in vivo, read-out: Drug uptake
[8] = Volume of distribution at steady state in dog at 1 mg/kg, iv and 5 mg/kg, po; format: ADME, organism-based, Canis lupus familiaris; conditions: in vivo, read-out: Vdss
[9] = tested on: Rattus norvegicus; test: Oral bioavailability in Sprague-Dawley rat at 10 mg/kg; format: ADME, organism-based; conditions: in vivo
In short: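 Male Sprague-Dawley rats were dosed orally at 10 mg/kg in 20% β-CD (1 mg/mL) and sampled over 8 h. Cmax, Tmax and AUC0-8h were determined, and absolute %F was calculated against a discrete IV study.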

[10] = biological target: Metabotropic glutamate receptor 5 (Rattus norvegicus, UniProt P31424); test: Positive allosteric modulation of rat mGlu5 assessed as calcium mobilization by cell-based assay; format: functional
[11] = biological target: Metabotropic glutamate receptor 1 (Homo sapiens, UniProt Q13255); test: Positive allosteric modulation of mGlu1 receptor (unknown origin) relative to control
[12] = biological target: T1, Metabotropic glutamate receptor 5 (Homo sapiens, UniProt P41594); test: Positive allosteric modulation of human mGlu5 expressed in HEK293 cells assessed as calcium mobilization; format: functional, cell-based; conditions: read-out: EC50
In short: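 Calcium mobilization read-out in HEK293 cells stably expressing human mGlu5; PAM EC50 and efficacy as % of maximal glutamate response. Mean±SEM of three or more independent determinations, each in triplicate.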

[13] = Stability in beta cyclodextrin at pH 6 upto 5 days; format: physicochemical; conditions: buffer, pH 6, 120 h
In short: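 Stability of the compound formulated at 4 mg/mL in 20% β-cyclodextrin vehicle, pH 6, monitored for up to five days; percent decomposition of the amide determined.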

[14] = biological target: Cytochrome P450 2D6 (Homo sapiens, UniProt P10635); test: Inhibition of CYP2D6 (unknown origin); format: ADME
Sequence of Cytochrome P450 2D6 (P10635 whole entry): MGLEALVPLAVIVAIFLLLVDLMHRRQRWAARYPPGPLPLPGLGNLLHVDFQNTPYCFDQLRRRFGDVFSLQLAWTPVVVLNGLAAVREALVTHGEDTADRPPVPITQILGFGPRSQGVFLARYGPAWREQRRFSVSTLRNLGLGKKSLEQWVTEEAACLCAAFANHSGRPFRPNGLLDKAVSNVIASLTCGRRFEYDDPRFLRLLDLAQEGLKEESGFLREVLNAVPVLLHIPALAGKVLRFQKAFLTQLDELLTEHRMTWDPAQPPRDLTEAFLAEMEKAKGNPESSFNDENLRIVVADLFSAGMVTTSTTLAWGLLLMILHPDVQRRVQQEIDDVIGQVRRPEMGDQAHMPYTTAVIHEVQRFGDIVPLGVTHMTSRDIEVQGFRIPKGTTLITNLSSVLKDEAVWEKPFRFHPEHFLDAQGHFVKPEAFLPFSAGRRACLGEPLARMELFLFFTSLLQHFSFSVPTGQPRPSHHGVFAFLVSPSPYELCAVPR

[15] = biological target: T1, Metabotropic glutamate receptor 5; test: Positive allosteric modulation of human mGlu5 expressed in HEK293 cells assessed as calcium mobilization relative to glutamate; format: functional, cell-based
In short: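 Calcium mobilization in HEK293 cells expressing human mGlu5, reported as EC50 and % Glu Max. Mean±SEM of three or more independent determinations, each run in triplicate.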
Target sequence in this assay (P41594 21-1212 limits assumed): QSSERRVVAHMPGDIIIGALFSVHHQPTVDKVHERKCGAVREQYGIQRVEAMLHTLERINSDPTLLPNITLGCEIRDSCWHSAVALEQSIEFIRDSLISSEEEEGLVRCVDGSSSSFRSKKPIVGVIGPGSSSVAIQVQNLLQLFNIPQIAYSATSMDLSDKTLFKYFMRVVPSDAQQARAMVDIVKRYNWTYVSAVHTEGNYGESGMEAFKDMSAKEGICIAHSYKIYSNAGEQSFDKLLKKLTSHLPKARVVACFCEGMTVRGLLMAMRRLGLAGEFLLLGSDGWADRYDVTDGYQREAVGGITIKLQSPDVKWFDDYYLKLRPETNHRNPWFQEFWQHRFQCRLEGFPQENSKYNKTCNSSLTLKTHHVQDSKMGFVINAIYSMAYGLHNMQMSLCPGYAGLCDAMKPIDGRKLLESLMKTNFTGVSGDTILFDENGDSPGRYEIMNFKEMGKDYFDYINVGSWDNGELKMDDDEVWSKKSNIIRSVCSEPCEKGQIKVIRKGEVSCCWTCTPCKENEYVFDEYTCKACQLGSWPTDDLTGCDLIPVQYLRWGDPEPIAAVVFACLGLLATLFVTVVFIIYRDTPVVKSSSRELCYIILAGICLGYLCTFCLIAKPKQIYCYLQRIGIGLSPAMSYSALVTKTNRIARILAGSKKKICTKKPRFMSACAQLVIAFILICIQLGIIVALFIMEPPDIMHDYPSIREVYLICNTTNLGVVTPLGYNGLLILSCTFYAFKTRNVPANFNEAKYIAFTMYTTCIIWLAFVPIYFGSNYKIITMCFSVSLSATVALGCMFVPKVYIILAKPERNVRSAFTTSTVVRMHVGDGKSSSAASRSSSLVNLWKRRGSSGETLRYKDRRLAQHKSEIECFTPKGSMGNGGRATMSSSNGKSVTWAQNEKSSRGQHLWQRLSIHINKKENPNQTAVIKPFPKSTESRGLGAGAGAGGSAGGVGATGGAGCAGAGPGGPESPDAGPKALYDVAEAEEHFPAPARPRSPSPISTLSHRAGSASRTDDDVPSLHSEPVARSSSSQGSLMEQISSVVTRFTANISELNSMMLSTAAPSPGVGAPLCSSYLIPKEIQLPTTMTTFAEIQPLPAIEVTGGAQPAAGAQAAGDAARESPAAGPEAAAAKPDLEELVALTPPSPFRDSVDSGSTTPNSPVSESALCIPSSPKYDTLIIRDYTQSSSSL

[16] = Oral bioavailability in dog at 5 mg/kg; format: ADME, organism-based, Canis lupus familiaris; conditions: in vivo
[17] = biological target: Metabotropic glutamate receptor 4 (Homo sapiens, UniProt Q14833); test: Positive allosteric modulation of mGlu4 receptor (unknown origin) relative to control
[18] = biological target: Metabotropic glutamate receptor 6 (Homo sapiens, UniProt O15303); test: Positive allosteric modulation of mGlu6 receptor (unknown origin) relative to control
[19] = Elimination half life in Sprague-Dawley rat at 2.5 mg/kg, iv and 10 mg/kg, po; format: ADME, organism-based; conditions: in vivo, read-out: beta t1/2 (converted)
In short: (§2)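 Discrete PK in male Sprague-Dawley rats. Oral arm: 10 mg/kg PO in 20% β-CD at 1 mg/mL. Plasma sampled to 8 h, giving Cmax, Tmax and AUC0-8h. Absolute oral bioavailability derived against the IV arm.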

[20] = biological target: Metabotropic glutamate receptor 5 (Rattus norvegicus) (UniProt P31424); test: Positive allosteric modulation of rat mGlu5 assessed as calcium mobilization by cell-based assay relative to glutamate; format: functional
Sequence of Metabotropic glutamate receptor 5 (Rattus norvegicus) (P31424 21-1203 limits assumed): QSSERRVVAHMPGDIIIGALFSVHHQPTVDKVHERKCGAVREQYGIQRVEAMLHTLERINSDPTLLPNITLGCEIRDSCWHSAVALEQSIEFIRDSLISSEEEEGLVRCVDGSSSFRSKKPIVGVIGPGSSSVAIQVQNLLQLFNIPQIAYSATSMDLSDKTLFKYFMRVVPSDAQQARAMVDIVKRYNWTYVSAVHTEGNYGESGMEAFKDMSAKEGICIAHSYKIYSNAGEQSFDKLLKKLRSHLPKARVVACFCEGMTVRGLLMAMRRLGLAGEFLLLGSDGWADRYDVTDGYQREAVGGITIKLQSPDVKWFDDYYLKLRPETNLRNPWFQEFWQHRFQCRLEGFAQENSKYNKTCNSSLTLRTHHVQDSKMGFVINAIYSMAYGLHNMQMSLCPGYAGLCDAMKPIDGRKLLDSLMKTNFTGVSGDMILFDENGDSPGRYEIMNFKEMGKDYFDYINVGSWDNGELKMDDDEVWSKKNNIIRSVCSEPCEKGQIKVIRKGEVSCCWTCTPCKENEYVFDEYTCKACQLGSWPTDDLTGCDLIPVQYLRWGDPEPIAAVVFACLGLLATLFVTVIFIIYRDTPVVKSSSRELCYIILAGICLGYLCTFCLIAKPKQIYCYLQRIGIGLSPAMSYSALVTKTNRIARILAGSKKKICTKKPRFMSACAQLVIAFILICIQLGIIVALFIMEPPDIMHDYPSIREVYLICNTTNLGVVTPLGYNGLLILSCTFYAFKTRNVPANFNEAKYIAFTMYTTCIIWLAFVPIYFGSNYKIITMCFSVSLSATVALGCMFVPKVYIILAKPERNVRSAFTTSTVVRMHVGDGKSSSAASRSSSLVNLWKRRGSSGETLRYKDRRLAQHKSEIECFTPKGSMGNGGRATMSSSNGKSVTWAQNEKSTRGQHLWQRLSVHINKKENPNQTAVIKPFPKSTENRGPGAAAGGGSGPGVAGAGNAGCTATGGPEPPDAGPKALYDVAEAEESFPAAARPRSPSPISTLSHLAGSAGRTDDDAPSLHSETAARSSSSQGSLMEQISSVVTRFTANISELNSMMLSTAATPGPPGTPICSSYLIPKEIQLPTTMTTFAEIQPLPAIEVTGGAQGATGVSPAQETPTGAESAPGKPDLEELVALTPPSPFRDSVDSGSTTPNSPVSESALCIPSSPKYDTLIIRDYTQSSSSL

[21] = biological target: Metabotropic glutamate receptor 3 (Homo sapiens, UniProt Q14832); test: Positive allosteric modulation of mGlu3 receptor (unknown origin) relative to control
[22] = tested on: Brain; test: Fraction unbound in rat brain; format: ADME, tissue-based
In short: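 Rat brain unbound fraction obtained from a brain homogenate binding assay.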

[23] = biological target: T2, Cytochrome P450 1A2 (Homo sapiens, UniProt P05177); test: Inhibition of CYP1A2 (unknown origin); format: ADME
T2 sequence (P05177 whole entry): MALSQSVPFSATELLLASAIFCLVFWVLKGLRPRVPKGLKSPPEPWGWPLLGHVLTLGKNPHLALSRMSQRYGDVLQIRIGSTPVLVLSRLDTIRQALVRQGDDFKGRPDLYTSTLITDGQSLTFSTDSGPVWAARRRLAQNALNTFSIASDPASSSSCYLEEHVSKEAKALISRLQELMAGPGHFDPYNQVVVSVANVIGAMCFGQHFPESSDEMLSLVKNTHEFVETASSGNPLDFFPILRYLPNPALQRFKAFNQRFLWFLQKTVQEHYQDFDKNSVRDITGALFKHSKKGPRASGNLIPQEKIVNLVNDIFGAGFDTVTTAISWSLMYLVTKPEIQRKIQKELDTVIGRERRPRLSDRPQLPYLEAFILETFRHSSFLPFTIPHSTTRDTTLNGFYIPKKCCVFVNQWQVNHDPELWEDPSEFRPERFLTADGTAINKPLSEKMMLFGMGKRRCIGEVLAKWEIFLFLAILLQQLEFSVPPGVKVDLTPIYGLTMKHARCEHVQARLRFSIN

[24] = biological target: Cytochrome P450 3A4 (Homo sapiens, UniProt P08684); test: Inhibition of CYP3A4 (unknown origin); format: ADME
Sequence of Cytochrome P450 3A4 (P08684 whole entry): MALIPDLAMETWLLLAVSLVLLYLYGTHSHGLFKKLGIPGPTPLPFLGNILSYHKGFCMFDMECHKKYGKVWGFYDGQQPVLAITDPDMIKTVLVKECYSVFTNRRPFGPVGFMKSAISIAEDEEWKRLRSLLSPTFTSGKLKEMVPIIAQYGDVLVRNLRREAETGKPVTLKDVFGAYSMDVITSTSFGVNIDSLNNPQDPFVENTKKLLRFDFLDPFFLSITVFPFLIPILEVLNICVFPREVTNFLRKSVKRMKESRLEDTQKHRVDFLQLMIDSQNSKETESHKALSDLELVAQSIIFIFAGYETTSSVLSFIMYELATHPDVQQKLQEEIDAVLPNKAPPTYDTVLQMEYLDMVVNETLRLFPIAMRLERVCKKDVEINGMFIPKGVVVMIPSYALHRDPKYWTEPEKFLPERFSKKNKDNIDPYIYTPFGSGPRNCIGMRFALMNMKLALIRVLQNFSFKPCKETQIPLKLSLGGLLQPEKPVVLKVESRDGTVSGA

[25] = Elimination half life in dog at 1 mg/kg, iv and 5 mg/kg, po; format: ADME, organism-based, Canis lupus familiaris; conditions: in vivo
[26] = Volume of distribution at steady state in Sprague-Dawley rat at 2.5 mg/kg, iv and 10 mg/kg, po; format: ADME, organism-based; conditions: in vivo, read-out: Vdss
[27] = tested on: Plasma; test: Fraction unbound in rat plasma; format: ADME, cell-free
In short: (§3)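 Plasma protein binding measured in human and rat plasma; readout is fraction unbound.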

[28] = biological target: Metabotropic glutamate receptor 7 (Homo sapiens, UniProt Q14831); test: Positive allosteric modulation of mGlu7 receptor (unknown origin) relative to control
[29] = tested on: Plasma; test: Fraction unbound in human plasma; format: ADME, cell-free; in short: as §3
[30] = biological target: Metabotropic glutamate receptor 5 (Rattus norvegicus) (UniProt P31424); test: Positive allosteric modulation of mGlu5 in rat astrocytes relative to glutamate; format: cell-based
[31] = tested on: Rattus norvegicus; test: Cmax in Sprague-Dawley rat at 2.5 mg/kg, iv and 10 mg/kg, po; format: ADME, organism-based; conditions: in vivo; in short: as §2
[32] = biological target: Cytochrome P450 2C9 (Homo sapiens, UniProt P11712); test: Inhibition of CYP2C9 (unknown origin); format: ADME
Sequence of Cytochrome P450 2C9 (P11712 whole entry): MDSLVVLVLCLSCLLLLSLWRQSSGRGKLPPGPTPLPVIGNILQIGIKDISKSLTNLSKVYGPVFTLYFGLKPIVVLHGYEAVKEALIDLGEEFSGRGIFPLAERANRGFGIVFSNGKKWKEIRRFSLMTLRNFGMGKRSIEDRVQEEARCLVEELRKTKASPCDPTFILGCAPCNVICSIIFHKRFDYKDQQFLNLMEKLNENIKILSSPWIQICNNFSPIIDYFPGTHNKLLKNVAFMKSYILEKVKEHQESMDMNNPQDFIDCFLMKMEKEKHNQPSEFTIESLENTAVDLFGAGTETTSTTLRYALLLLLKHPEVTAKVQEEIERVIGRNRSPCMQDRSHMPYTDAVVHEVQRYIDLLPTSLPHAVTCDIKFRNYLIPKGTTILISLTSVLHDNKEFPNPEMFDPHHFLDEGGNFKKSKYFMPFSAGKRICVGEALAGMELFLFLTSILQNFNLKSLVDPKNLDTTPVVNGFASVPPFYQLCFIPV

[33] = AUC in dog plasma at 1 mg/kg, iv and 5 mg/kg, po; format: ADME, organism-based, Canis lupus familiaris
[34] = Plasma clearance in Sprague-Dawley rat at 0.2 mg/kg, iv; format: ADME, organism-based
[35] = Cmax in dog at 1 mg/kg, iv and 5 mg/kg, po; format: ADME, organism-based, Canis lupus familiaris; conditions: in vivo
[36] = tested on: Rattus norvegicus; test: Inhibition of amphetamine-induced hyperlocomotion in oral-dosed Sprague-Dawley rat assessed as reversal of amphtamine-induced effect drug administered 20 mins prior to 1 mg/kg amphetamine challenge; format: functional; conditions: read-out: MED
In short: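 Male Sprague-Dawley rats received a single oral screening dose of 10 mg/kg; full dose-response studies were also run (n = 8/group). Readout is % reversal of amphetamine-induced locomotion relative to vehicle control. Terminal brain and plasma levels were sampled at T90.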

[37] = AUC (0 to 8 hrs) in Sprague-Dawley rat plasma at 2.5 mg/kg, iv and 10 mg/kg, po; format: ADME, organism-based; in short: as §2
[38] = Stability in simulated gastric fluid for 1 hr; format: physicochemical; conditions: simulated gi fluid
In short: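 Incubation in simulated gastric fluid at 37 °C for 1 h; decomposition of the external amide assessed.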

[39] = biological target: Metabotropic glutamate receptor 8 (Homo sapiens, UniProt O00222); test: Positive allosteric modulation of mGlu8 receptor (unknown origin) relative to control
[40] = tested on: Plasma; test: Stability in rat plasma after 4 hrs; format: ADME, cell-free
In short: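 Compound incubated in rat plasma at 37 °C for 4 h; stability assessed.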

[41] = tested on: Rattus norvegicus; test: Toxicity in Sprague-Dawley rat assessed as decreased motor activity at 56.6 mg/kg, po; format: organism-based; conditions: in vivo; in short: as §1
[42] = biological target: Metabotropic glutamate receptor 2 (Homo sapiens, UniProt Q14416); test: Positive allosteric modulation of mGlu2 receptor (unknown origin) relative to control
Sequence of Metabotropic glutamate receptor 2 (Q14416 whole entry): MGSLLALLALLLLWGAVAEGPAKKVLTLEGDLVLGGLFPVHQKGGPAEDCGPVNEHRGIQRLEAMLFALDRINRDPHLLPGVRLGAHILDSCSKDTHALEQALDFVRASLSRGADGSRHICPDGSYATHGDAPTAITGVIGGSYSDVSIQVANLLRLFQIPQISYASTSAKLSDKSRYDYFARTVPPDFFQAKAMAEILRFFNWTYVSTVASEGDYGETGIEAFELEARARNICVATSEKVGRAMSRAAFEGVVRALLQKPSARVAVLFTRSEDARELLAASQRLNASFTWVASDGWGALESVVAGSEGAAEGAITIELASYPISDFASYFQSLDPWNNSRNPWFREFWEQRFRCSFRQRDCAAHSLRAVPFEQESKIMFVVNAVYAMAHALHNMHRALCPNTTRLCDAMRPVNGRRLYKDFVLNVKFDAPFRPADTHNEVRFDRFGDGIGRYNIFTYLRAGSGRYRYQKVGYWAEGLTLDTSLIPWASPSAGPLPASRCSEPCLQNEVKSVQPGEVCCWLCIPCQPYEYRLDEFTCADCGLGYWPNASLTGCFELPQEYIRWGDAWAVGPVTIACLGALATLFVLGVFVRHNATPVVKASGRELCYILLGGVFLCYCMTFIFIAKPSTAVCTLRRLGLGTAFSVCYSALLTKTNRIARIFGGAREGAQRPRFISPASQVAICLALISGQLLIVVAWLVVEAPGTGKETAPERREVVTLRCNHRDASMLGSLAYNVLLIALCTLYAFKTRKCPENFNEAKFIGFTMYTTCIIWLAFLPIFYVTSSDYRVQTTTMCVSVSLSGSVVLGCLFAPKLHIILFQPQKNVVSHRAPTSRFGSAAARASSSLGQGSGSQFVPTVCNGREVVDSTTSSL

CC(=O)N1CCCn2nc(COc3ccccc3)cc21
clearance [1]: 37 mL/min/kg | solubility [2]: 315 µg/mL (≈ 1160 µM) | concentration at 1 h [3]: 71 µM | clearance [4]: 54 mL/min/kg | Activity [5]: Non-toxic | Activity [6]: Toxic | concentration [7]: 113 µM | Vd [8]: 1.1 L/kg | F [9]: 29% | EC50 [10]: 0.06 µM | EC50 [11]: > 10 µM | EC50 [12]: 0.36 µM | Stability [13]: Stable | IC50 [14]: > 30 µM | %max [15]: 65% | bioavailability [16]: < 5% | EC50 [17]: > 10 µM | EC50 [18]: > 10 µM | half-life [19]: 6.5 h | %max [20]: 65% | EC50 [21]: > 10 µM | Fu [22]: 0.51 | IC50 [23]: > 30 µM | IC50 [24]: > 30 µM | half-life [25]: < 0.5 h | Vd [26]: 3.9 L/kg | Fu [27]: 0.37 | EC50 [28]: > 10 µM | Fu [29]: 0.26 | %max [30]: 57% | Cmax [31]: 2.5 µM | IC50 [32]: > 30 µM | AUC [33]: 0.1 µM·h | clearance [34]: 118 mL/min/kg | Cmax [35]: < 0.1 µM | minimal effective dose [36]: 3 mg/kg | AUC(0-t) [37]: 3.3 µM·h | Stability [38]: Stable | EC50 [39]: > 10 µM | Stability [40]: Stable | Activity [41]: Toxic | EC50 [42]: > 10 µM
